# Sampled rows, rich in hits. Any-hit rate of the full collection: about 1.6%.
# S100A4 inh HTS: blocks human S100A4 binding to myosin IIA peptide; AID 652163; S100A4/TAMRA-MyoIIA peptide fluorescence polarization; inhibition, % at 10.7 µM; 360,000 compounds, 0.14% hits; P26447;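 active means mean inhibition of at least 70% across replicates, with every replicate also reaching that level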
# Target sequence (P26447 whole entry, looked up): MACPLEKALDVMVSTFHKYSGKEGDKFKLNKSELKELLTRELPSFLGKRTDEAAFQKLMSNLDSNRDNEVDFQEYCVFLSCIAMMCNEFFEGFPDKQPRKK
#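 incubation = readout 5 min after mixing, signal stable up to 60 min | system = S100A4 monomer protein | buffer or medium = HEPES pH 7.2 with CaCl2, KCl, NaCl, DTT, Triton | benchmarks = neutral control DMSO, positive control TFP | also added = fluorescent myosin IIA peptide, 5 nM | compound dosing = one concentration per compound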
# dFosB act-1: mouse delta FosB homodimer activation; AID 493131; activation, % at 25 µM; P13346; purified delta FosB, TAMRA-CDK5 oligo fluorescence polarization; percent of positive-control signal above neutral wells; 340,000 compounds, 0.99% hits;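 active means mean activation above about 17%, with every replicate also reaching it, limit read from the data, passing the limit was not always enough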
# Target sequence (P13346 whole entry, looked up): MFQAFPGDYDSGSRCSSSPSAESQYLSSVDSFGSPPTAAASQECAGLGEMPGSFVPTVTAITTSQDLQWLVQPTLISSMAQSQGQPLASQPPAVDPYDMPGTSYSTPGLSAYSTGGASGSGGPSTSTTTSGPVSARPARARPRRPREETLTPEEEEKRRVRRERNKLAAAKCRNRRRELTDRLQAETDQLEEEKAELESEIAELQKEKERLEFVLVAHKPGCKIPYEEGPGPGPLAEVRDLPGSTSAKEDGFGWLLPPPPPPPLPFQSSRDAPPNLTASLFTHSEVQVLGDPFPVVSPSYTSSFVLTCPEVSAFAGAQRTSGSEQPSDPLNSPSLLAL
# SR-BI HDL uptake: blocks mouse SR-BI lipid uptake from DiI-HDL | ldlA[mSR-BI] CHO cells, DiI-HDL uptake fluorescence, 3 h | inhibition, % at 12.5 µM | 320,000 compounds, 0.96% hits;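 active means mean replicate inhibition of at least 70% and a set share of replicates each scoring 70 or more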;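 further: 0% = median of neutral control wells and 100% = median of positive control wells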
# SR-BI DiI-HDL act: SR-BI HDL lipid transfer activation | CHO ldlA[mSR-BI] cells, DiI-HDL uptake fluorescence, 3 h; 100 = double the neutral-control signal | activation, % at 12.5 µM | 320,000 compounds, 0.096% hits;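 active means mean replicate activation of at least 60% and every replicate at or above 60%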;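 further: 0% = median plate neutral-control signal and 100% = twice that signal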
#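 Assay system: CHO ldlA[mSR-BI] cells, LDL receptor-null, SR-BI overexpressing; medium: Ham's F12 with 0.5% BSA, HEPES 25 mM, pH 7.4; also added: DiI-HDL 10 µg/mL; timing: 3 h uptake period with compound, 37 °C; signal: DiI fluorescence, bottom read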
# RAD54 inh: inhibitors of human RAD54 branch migration. Q92698. RAD54 Holliday junction branch migration, FAM/BHQ fluorescence. 360,000 compounds, 0.14% hits. inhibition, % at 10.4 µM;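 active means mean normalized replicate activity at least 40 and at least half of replicates scoring 40 or more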;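 further: 0% = median of neutral control wells and 100% = median of positive control wells; inhibitors cause a drop in the FAM fluorescence signal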
# PvdQ acylase: blocks Pseudomonas aeruginosa PvdQ acylase activity; purified PvdQ acylase, fluorescence plate reader; inhibition, % at 10 µM; 340,000 compounds, 0.063% hits; AID 488965; in the data active means inhibition above about 30%, passing the limit was not always enough;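 further: 0% = vehicle neutral wells and 100% = reference inhibitor wells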
# dFosB act-2: activators of mouse delta FosB homodimer DNA binding; shares compounds with dFosB act-1; purified delta FosB, TAMRA-CDK5 oligo fluorescence polarization; normalised: neutral wells 0, positive control 100; activation, % at 24.9 µM; 2,400 tested, under 10 active;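 active means highest replicate activation at or above 34% and every replicate reaching that threshold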;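 further: higher polarization means more probe DNA bound by delta FosB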
# Numbers without * were called inactive; . = not tested or not shown.
SMILES,S100A4 inh HTS,dFosB act-1,SR-BI HDL uptake,SR-BI DiI-HDL act,RAD54 inh,PvdQ acylase,dFosB act-2
CC1CN(C2=Nc3cccc4cccc2c34)CC(C)O1 (stereo unspecified),-9.1,9.2,-1.1,1.1,29.9,5.5,.
O=C(CSc1nc(C2CC2)nc2c1cnn2-c1ccccc1)Nc1c[nH]c(=O)[nH]c1=O,2.8,127.4*,16.8,-16.8,5.4,16.1,2.7
O=c1cc(/N=C/c2coc3c(ccc4ccccc43)c2=O)[nH]c(=S)[nH]1,-7.7,43.3*,2.9,-2.9,.,-6.0,-1.2
COc1ccccc1CC(=O)Nc1ccccc1O,.,-2.8,-7.5,7.5,-4.2,-9.0,.
COc1ccc(-c2ccc(-c3nnn(CC(C)=O)n3)cc2)cc1,.,-1.8,20.1,-20.1,-13.6,-5.5,.
Cc1nc2cc(C(=O)OCC(=O)NC3CCS(=O)(=O)C3)ccc2n1-c1ccccc1 (stereo unspecified),.,-10.6,-14.3,14.3,7.5,-25.3,.
CCN(CC)CCNC(=S)Nc1ccc2nc(N3CCCC3)cc(C)c2c1,-2.0,32.1*,-31.4,31.4,.,-7.4,0.9
C[C@@H]1CN([C@H](C)CO)C(=O)CCCn2cc(nn2)CO[C@@H]1CN(C)C(=O)Nc1ccc(C(F)(F)F)cc1,-5.9,.,.,.,-5.2,.,.
CCOc1cc2[nH]c(=S)n(Cc3ccc(C(=O)NCCN(CC)CC)cc3)c(=O)c2cc1OCC,-3.7,25.5*,4.9,-4.9,44.6,-9.9,-8.7
CCNC(=O)[C@@H]1[C@@H](CO)[C@@H]2Cn3c(ccc(C4=CCCC4)c3=O)[C@H]1N2Cc1ccncc1,-9.9,.,.,.,-1.6,.,.
O=C(Nc1ccc(NC(=O)c2ccco2)c(Cl)c1)c1ccc2c(c1)OCCO2,6.4,60.3*,69.6,-69.6,-0.9,3.5,1.0
O=C(Nc1ccc2oc(-c3ccncc3)nc2c1)c1ccc2c(c1)OCCO2,6.2,45.6*,.,.,.,5.6,0.4
CCOc1ccc(-c2nnn(CC(=O)NCc3ccc4c(c3)OCO4)n2)cc1,.,6.5,-17.6,17.6,6.4,5.3,.
COc1ccc(NC(=O)N(C)C[C@H]2Oc3ccc(NC(=O)CCC(F)(F)F)cc3CC(=O)N([C@@H](C)CO)C[C@H]2C)cc1,6.9,.,.,.,-10.0,.,.
O=C(/C=C/c1ccc(Cl)cc1)NC(=S)Nc1ccc(NC(=O)c2ccco2)cc1,.,84.6*,24.3,-24.3,.,-1.4,0.3
C=CCn1c(=S)[nH]c2cc(-c3ccccc3)sc2c1=O,-2.0,40.3*,-7.0,7.0,-3.6,-7.5,1.9
Cc1ccc(CCNC(=O)C2CCN(S(=O)(=O)c3cccc4nsnc34)CC2)cc1,.,33.5*,17.1,-17.1,-1.5,-11.8,2.1
Cc1ccc(NC(=O)C2CC(=O)Nc3nc4ccccc4n32)c(C)c1 (stereo unspecified),2.1,47.4*,-4.7,4.7,-3.2,3.1,5.9
Cc1cc(=O)oc2cc(OCC(=O)N3CCCc4ccccc43)ccc12,.,6.8,14.7,-14.7,4.4,-17.4,.
CN1C(=O)c2cc(NC(=O)c3cccc(F)c3)ccc2OC[C@@H]2O[C@@H](CC(=O)NC3CCC3)CC[C@@H]21,.,.,.,.,-9.3,.,.
COc1cc(OC)cc(-n2nnnc2SCC(=O)Nc2ccc(C(C)=O)cc2)c1,.,37.4*,-4.4,4.4,8.0,9.5,-7.1
Cc1cccc2nc(-c3cccc(NC(=O)c4ccc(Cl)cc4)c3)cn12,13.3,20.6*,43.2,-43.2,-3.9,11.3,5.7
CCOc1cc(/C=N/NC(=O)Cn2nc([N+](=O)[O-])cc2C)ccc1OCc1ccc(F)cc1,.,35.3*,13.2,-13.2,-10.2,9.5,2.2
C#CCOCCOCCOCCNc1nc(N2CCN(C(=O)C([C@@H](C)O)n3cc([C@@H](N)CCCCN)nn3)CC2)nc(N2CCN(C(=O)[C@H](CO)n3cc([C@@H](N)C(C)C)nn3)CC2)n1 (stereo partly specified),-14.9,31.2*,-16.0,16.0,6.6,-5.2,1.4
O=C(NC(=S)NNC(=O)c1ccc(Cl)cc1Cl)c1cccnc1,.,-4.3,-9.9,9.9,0.1,5.8,.
